Assay results from PubChem BioAssay.
Results filed as inconclusive are left out.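 Rule for the calls, unless noted: active = viability increase at or above a cutoff of the median across tested compounds plus 3 SD (cut at about 8.5% in these data, passing the limit was not always enough); inconclusive = some gains above the cutoff, reason not given; inactive = the rest.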

Assays:
[1] = S. cerevisiae growth inhibition in permissive medium (OD615), pilot counter-assay for S. cerevisiae lifespan shortening project, permissive growth control (AID 705;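 active = growth inhibition above 25% in both replicates, a cutoff set 3 SD above the mean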); conditions: OD615, 24 h, at 10 µM, stronger effect = higher value
Outline: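 System: S. cerevisiae with engineered DeaD lifespan system. Medium: SC raffinose/galactose permissive medium. Doses: single compound dose of 10 µM, 0.25% DMSO final. Schedule: 24 h exposure, 30 °C. Measured by: OD615 turbidity read. Read-out: growth inhibition.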

[2] = S. cerevisiae growth inhibition in restrictive medium, OD615, pilot screen, restrictive growth control, yeast lifespan reduction project (AID 706;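 active = growth inhibition above a set limit, 3 SD over mean compound inhibition, in both replicates, cut at about 43% in these data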;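 note: modified DeaD lifespan yeast strain shifted to restrictive glucose medium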); conditions: OD615, 48 h, at 10 µM, stronger effect = higher value
Outline: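 Assay system – genetically modified Saccharomyces cerevisiae, DeaD replicative lifespan assay strain · Medium – CSMM-D glucose medium · Doses – 10 µM compound, 0.25% DMSO · Times – 4 h pre-incubation, 48 h exposure at 30 °C · Signal – optical density at 615 nm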

[3] = doxorubicin toxicity protection in MRP-1 cells – H69AR cells, CellTiter-Glo, duplicate, MRP-1 activator project, pilot screen (AID 807); conditions: H69AR viability with doxorubicin, CellTiter-Glo luminescence; at 10 µM; stronger effect = higher value;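 note: compound pretreatment 18-22 h then 72 h combined with doxorubicin; 0% = doxorubicin alone and 100% = vehicle without doxorubicin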
[4] = viability of HCT116 without oncogenic beta-catenin – human colon tumor cells, pilot screen (AID 823;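 active = cell viability at or below a set limit in both duplicate runs, the limit being the all-compound median minus 4 SD, cut at about 23% in these data, passing the limit was not always enough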;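 note: 0% = wells killed by 20 µM Hyamine and 100% = untreated DMSO cell wells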); conditions: HCT116 beta-catenin knockout viability, CellTiter-Glo, 60 h; at 10 µM; stronger effect = lower value
[5] = viability of PTEN-null HCT116 cells – cell-based, HCT116 clonal line, CellTiter-Glo, pilot screen (AID 824;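 active = viability at or below 27.92% in each of two runs, the all-compound median minus 4 SD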;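 note: 0% = 20 µM Hyamine control and 100% = vehicle cell control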); conditions: HCT116 PTEN-deleted viability, 60 h, at 10 µM, stronger effect = lower value
[6] = RAM pathway blockade in budding yeast – dse1pr::URA3 reporter, 5-FOA selection, pilot screen (AID 869;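 active = inhibition over a set limit, the all-compound mean plus 3 SD, in both replicate runs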;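 note: 0% = DMSO wells with no growth and 100% = 10 µM 1-NA-PP1 with full growth; RAM network block rescues cells from 5-FOA so hits raise OD615 growth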); conditions: S. cerevisiae dse1pr::URA3 5-FOA growth, OD615, 2 d; at 10 µM; stronger effect = higher value; strain carries analog-sensitive mutant Cbk1 kinase
[7] = RAM signaling pathway blockade in yeast – S. cerevisiae, Pdr1DBD-CYC8 efflux-inhibited sensitized strain, primary screen (AID 1298;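 active = RAM network inhibition above 8.4% in each of two replicates, 3 SD over the compound average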;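 note: 0% = DMSO untreated cells without growth and 100% = 10 µM 1-NA-PP1 full growth; higher means more yeast growth rescued from 5-FOA killing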); conditions: S. cerevisiae cbk1-as DSE1-URA3 strain, 5-FOA growth OD615, 2 d; at 50 µM; stronger effect = higher value

Cn1c(SCc2nc(-c3ccc(Cl)cc3)no2)nnc1-c1ccco1
inactive: growth inhibition [1] -8.54% | growth inhibition [2] -0.675% | viability increase [3] -2.85% | viability [4] 90.6% | viability [5] 85.6% | inhibition [6] 2.02% | RAM network inhibition [7] 6.31%

Cc1ccc(Cn2nnc3c(=O)n(CC(=O)c4ccccc4)cnc32)cc1
inactive: growth inhibition [1] -5.55% | growth inhibition [2] -9.49% | viability increase [3] -2.92% | viability [4] 96.7% | viability [5] 91.5% | inhibition [6] 3.42% | RAM network inhibition [7] 5.01%

COc1ccc(C(=O)NCc2cn3ccsc3n2)cc1OC
inactive: growth inhibition [1] -9.73% | growth inhibition [2] -1.42% | viability increase [3] -1.54% | viability [4] 105% | viability [5] 94.6% | inhibition [6] 2.29% | RAM network inhibition [7] 2.63%

O=C(Nc1nnc(-c2ccc(F)cc2)o1)c1ccco1
inactive: growth inhibition [1] -6.49% | growth inhibition [2] -4.85% | viability increase [3] -3.74% | viability [4] 97.5% | viability [5] 92.8% | inhibition [6] 1.46% | RAM network inhibition [7] 0.1%

CSc1nnc(-c2ccco2)n1-c1ccccc1
inactive: growth inhibition [1] -6.73% | growth inhibition [2] 6.08% | viability increase [3] -0.4% | viability [4] 94.6% | viability [5] 90% | inhibition [6] 2.92% | RAM network inhibition [7] 5.77%

O=C(Nc1nnc(-c2ccccc2)o1)c1nc2ccccc2s1
inactive: growth inhibition [1] -9.03% | growth inhibition [2] 10.3% | viability increase [3] -3.96% | viability [4] 93.8% | viability [5] 88.8% | inhibition [6] 1.39% | RAM network inhibition [7] 0.11%

O=C(CSc1nnc(-c2ccccc2)o1)Nc1ccccc1F
inactive: growth inhibition [1] -5.54% | growth inhibition [2] -2.1% | viability increase [3] -3.62% | viability [4] 37.7% | viability [5] 38% | inhibition [6] 2.13% | RAM network inhibition [7] 8.53%

CCOC(=O)Cn1nc(C)c(-c2ccccc2)c1N
inactive: growth inhibition [1] -23.1% | growth inhibition [2] -5.69% | viability increase [3] -1.41% | viability [4] 97.4% | viability [5] 95.2% | inhibition [6] 1.26% | RAM network inhibition [7] 2.61%

COc1cccc(-n2nnc3c(=O)n(CC(=O)NCC4CCCO4)cnc32)c1 (stereo not given)
inactive: growth inhibition [1] 2.81% | growth inhibition [2] -2.83% | viability increase [3] 0.22% | viability [4] 101% | viability [5] 93.7% | inhibition [6] -0.415% | RAM network inhibition [7] 5.27%

CC(=O)Oc1ccc(N2C(=O)C3C4C=CC(O4)C3C2=O)cc1 (stereo not given)
inactive: growth inhibition [1] 14.2% | growth inhibition [2] 27.7% | viability increase [3] -1.46% | viability [4] 92.1% | viability [5] 101% | inhibition [6] 2.19% | RAM network inhibition [7] 0.14%

COc1cc(C2NC(=O)N(C)C3=C2C(=O)CCC3)cc(OC)c1OC (stereo not given)
inactive: growth inhibition [1] -3.03% | growth inhibition [2] -17.1% | viability increase [3] -0.05% | viability [4] 104% | viability [5] 99% | inhibition [6] 2.73% | RAM network inhibition [7] 4.71%

Cc1c(NC(=O)C(C)N2C(=O)C3C4C=CC(C4)C3C2=O)c(=O)n(-c2ccccc2)n1C (stereo not given)
inactive: growth inhibition [1] -8.7% | growth inhibition [2] -11.3% | viability increase [3] -0.72% | viability [4] 95.4% | viability [5] 93.2% | inhibition [6] 1.39% | RAM network inhibition [7] 2.56%

COc1ccc(C(=O)NCC(c2cccnc2)N2CCN(c3ccccc3OC)CC2)cc1OC (stereo not given)
inactive: growth inhibition [1] -7.95% | growth inhibition [2] -2.41% | viability increase [3] -3.05% | viability [4] 89.4% | viability [5] 91% | inhibition [6] 1.16% | RAM network inhibition [7] 2.21%

O=C(CCN1CCN(c2ccccc2)CC1)Nc1ccc2c(c1)OCO2
inactive: growth inhibition [1] -5.71% | growth inhibition [2] 0.05% | viability increase [3] -4.06% | viability [4] 91.7% | viability [5] 92.4% | inhibition [6] 2.58% | RAM network inhibition [7] 1.28%

CCC(CC)C(=O)NCc1ccccc1OC
inactive: growth inhibition [1] 4.68% | growth inhibition [2] -4.89% | viability increase [3] -0.51% | viability [4] 99.1% | viability [5] 101% | inhibition [6] 0.98% | RAM network inhibition [7] 2.02%

CCOC(=O)C1CCN(C(=O)COc2cc(C)c(Br)c(C)c2)CC1
inactive: growth inhibition [1] -2.41% | growth inhibition [2] -16.5% | viability increase [3] -3.43% | viability [4] 94.4% | viability [5] 85.3% | inhibition [6] 1.47% | RAM network inhibition [7] 1.59%

CC(C)CNC1=CC(=O)CC(c2ccco2)C1 (stereo not given)
inactive: growth inhibition [1] -13% | growth inhibition [2] -15.9% | viability increase [3] -1.92% | viability [4] 91.5% | viability [5] 93.8% | inhibition [6] 1.17% | RAM network inhibition [7] -0.73%

CCC(CO)N=CC1=C(O)C(C(=O)c2ccccc2)CCC1=O (stereo not given)
inactive: growth inhibition [1] -10.4% | growth inhibition [2] -14.8% | viability increase [3] 1.63% | viability [4] 96.5% | viability [5] 105% | inhibition [6] 0.62% | RAM network inhibition [7] 2.38%

Cc1ccc(-c2nn3c(C)nnc3s2)cc1NC(=O)C(C)C
inactive: growth inhibition [1] -1.65% | growth inhibition [2] 13.7% | viability increase [3] -2.89% | viability [4] 110% | viability [5] 105% | inhibition [6] 0.965% | RAM network inhibition [7] -0.58%

O=C(Cn1cnc2c(nnn2-c2ccccc2)c1=O)NCC1CCCO1 (stereo not given)
inactive: growth inhibition [1] -6.44% | growth inhibition [2] 8.14% | viability increase [3] -2.94% | viability [4] 100% | viability [5] 94.3% | inhibition [6] 1.41% | RAM network inhibition [7] 1.65%

O=C(NCCc1ccc(Cl)cc1)c1cnc2n(c1=O)CCS2
inactive: growth inhibition [1] -1.75% | growth inhibition [2] -8.11% | viability increase [3] 3.85% | viability [4] 95% | viability [5] 92.1% | inhibition [6] 0.37% | RAM network inhibition [7] 9.74%

COc1ccc(C2C(C(=O)Nc3ccccn3)=C(C)Nc3ncnn32)c(OC)c1 (stereo not given)
inactive: growth inhibition [1] -8.54% | growth inhibition [2] -6.24% | viability increase [3] -1.04% | viability [4] 101% | viability [5] 92.1% | inhibition [6] 2.48% | RAM network inhibition [7] 7.85%

COC(=O)c1sc2ccccc2c1N
inactive: growth inhibition [1] 1.37% | growth inhibition [2] 27.7% | viability increase [3] -3.26% | viability [4] 101% | viability [5] 94.6% | inhibition [6] 0.515% | RAM network inhibition [7] 2.29%

CCOC(=O)c1c(-c2ccccc2)c(C(C)=O)c(=O)n(C)c1C
inactive: growth inhibition [1] -19% | growth inhibition [2] -9.79% | viability increase [3] -3.81% | viability [4] 95.9% | viability [5] 94.1% | inhibition [6] 4.63% | RAM network inhibition [7] 1.72%

Cc1ccccc1-c1nnc(-c2ccccc2)o1
inactive: growth inhibition [1] -0.03% | growth inhibition [2] -4.75% | viability increase [3] -4.15% | viability [4] 80.9% | viability [5] 83.1% | inhibition [6] 1.82% | RAM network inhibition [7] 0.2%
